High-throughput results: PubChem, The Scripps Research Institute Molecular Screening Center
ASAP1 GAP inh: blocks human ASAP1-stimulated Arf1 GTP hydrolysis | 360,000 compounds, 0.19% hits | AID 624377 | GDP FP detection | Q9ULH1 | inhibition, % at 16.5 µM; in the data active means inhibition above about 25%
Target sequence (Q9ULH1 325-724 limits assumed): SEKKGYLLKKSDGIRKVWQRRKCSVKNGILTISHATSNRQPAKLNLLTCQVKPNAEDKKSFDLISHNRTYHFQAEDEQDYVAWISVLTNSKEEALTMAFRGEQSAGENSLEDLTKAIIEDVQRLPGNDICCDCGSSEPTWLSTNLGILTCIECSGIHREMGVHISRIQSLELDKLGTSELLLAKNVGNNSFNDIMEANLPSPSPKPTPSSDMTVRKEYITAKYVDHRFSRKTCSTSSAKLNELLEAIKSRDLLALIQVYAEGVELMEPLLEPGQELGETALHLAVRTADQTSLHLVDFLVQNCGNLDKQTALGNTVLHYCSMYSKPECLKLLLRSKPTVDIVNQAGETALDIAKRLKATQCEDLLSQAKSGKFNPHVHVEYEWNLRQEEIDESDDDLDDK
ZTA DNA inh: counter-screen for EBNA-1 inhibitors: inhibitors of Epstein-Barr virus ZTA. ZTA-DNA binding, fluorescence polarization. inhibition, % at 11 µM. 320,000 compounds, 0.15% hits. AID 2234; in the data active means inhibition above about 33%
EBNA-1 inh: blocks EBNA-1 binding to DNA | AID 1950 | EBNA-1 DNA binding, fluorescence polarization | 300,000 compounds, 0.34% hits | inhibition, % at 14.8 µM; in the data active means inhibition above about 28%
ARFGAP1 inh: rat ARFGAP1 inhibition; AID 651572; inhibition, % at 16.5 µM; Arfgap1-stimulated ARF1 GTP hydrolysis, GDP FP detection; 360,000 compounds, 0.26% hits;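 active means inhibition above a per-plate limit, mean inhibition of low control wells plus 3 SD, cut at about 25% in these data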
Target sequence (Q62848 1-136 limits assumed): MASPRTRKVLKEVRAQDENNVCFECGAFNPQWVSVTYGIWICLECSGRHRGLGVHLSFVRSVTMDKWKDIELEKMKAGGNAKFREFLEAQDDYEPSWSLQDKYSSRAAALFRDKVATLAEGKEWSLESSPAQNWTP
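Material – truncated rat Arfgap1 GAP domain · Buffer or medium – HEPES-based buffer, pH 7.5 · Reagent – human ARF1(Δ1-17)-GTP substrate · Dosing – 16.5 µM single point, 1.26% DMSO · Schedule – GTP hydrolysis reaction 2 h at 25 °C · Technique – GDP detection by fluorescence polarization · Benchmarks – No-Arfgap1 wells (100%) versus DMSO full-reaction wells (0%) · Repeats – single replicate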
EBNA-1 confirm: EBNA-1 (EBV) inhibition, confirmation; shares compounds with EBNA-1 inh; 830 compounds, 35% hits; Recombinant EBNA-1 DBD, Cy5-DNA fluorescence polarization; inhibition, % at 14.8 µM;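 active means mean inhibition across replicates above a set limit taken from the earlier primary screen, cut at about 28% in these data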
ZTA DNA inh trip: blocks Epstein-Barr virus ZTA in triplicate, EBNA-1 counter-screen; shares compounds with EBNA-1 inh; Zta-ZRE DNA binding, Cy5 fluorescence polarization; inhibition, % at 11.1 µM; 830 tested, under 10 active; AID 2328;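 active means mean inhibition over triplicates above a set limit taken from the primary EBNA-1 screen, cut at about 37% in these data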;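 further: purified full length Zta protein with Cy5 labeled ZRE DNA probe; inhibitors lower polarization by freeing the labeled DNA probe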
A number is an active result. A selection: hits, their analogues and other compounds. The true share with any hit is near 0.75%.

Results for CCCCCCn1c(SCC(=O)Nc2cc(C)on2)nc2ccccc2c1=O ?
ASAP1 GAP inh: inactive; ZTA DNA inh: inactive; EBNA-1 inh: inactive; ARFGAP1 inh: inactive

What do the screens show for `CC(C)Cn1c(N)c(C(=O)CSc2ccc3c(c2)OCCO3)c(=O)n(C)c1=O`?
ASAP1 GAP inh: inactive; ZTA DNA inh: inactive; EBNA-1 inh: 54; ARFGAP1 inh: inactive; EBNA-1 confirm: 47; ZTA DNA inh trip: inactive

How did CCOc1cc(/C=N/NC(=O)C(=O)N/N=C/c2ccc(O)c(OCC)c2)ccc1O do in these assays?
ASAP1 GAP inh: inactive; ZTA DNA inh: inactive; EBNA-1 inh: 28; ARFGAP1 inh: inactive; EBNA-1 confirm: inactive; ZTA DNA inh trip: inactive

Results for C[C@H](CO)N1C[C@H](C)[C@@H](CN(C)C(=O)Nc2ccnc(N3CCOCC3)c2)OCc2cn(nn2)CCCC1=O ?
ASAP1 GAP inh: inactive; ARFGAP1 inh: inactive

Results for COCC(=O)N1C[C@H]2CON(C)[C@H]2C[C@H]1c1cccc(-c2cc(Cl)cc(Cl)c2)c1 ?
ASAP1 GAP inh: inactive; ARFGAP1 inh: inactive

Results for CCN1CCN(Cc2ccc(NC(=O)c3cc(NC(=O)c4ccno4)cc(OC)c3)cc2C(F)(F)F)CC1 ?
ASAP1 GAP inh: inactive; ZTA DNA inh: inactive; EBNA-1 inh: inactive; ARFGAP1 inh: inactive

Results for CCOc1ccc2nc(NCCNC(=O)Nc3ccccc3)c(C#N)cc2c1 ?
ASAP1 GAP inh: inactive; ZTA DNA inh: inactive; EBNA-1 inh: 34; ARFGAP1 inh: inactive; EBNA-1 confirm: inactive; ZTA DNA inh trip: inactive

Results for CC(C)C[C@H]1COc2c(Cl)cccc2S(=O)(=O)N1 ?
ASAP1 GAP inh: inactive; ARFGAP1 inh: inactive

How did COc1ccc(C2CC(=O)C(c3ccc(C(C)=O)cc3)=CN2Cc2ccccc2)cc1 (configuration not stated) do in these assays?
ASAP1 GAP inh: inactive; ARFGAP1 inh: inactive

Results for CCOC(=O)C1=CCN(S(C)(=O)=O)C1c1ccc(Cl)cc1 (configuration not stated) ?
ASAP1 GAP inh: inactive; ARFGAP1 inh: inactive

What do the screens show for `COC(=O)C1=C(C)N(C)C(=NCc2ccccc2)NC1c1cccc(Cl)c1` (configuration not stated)?
ASAP1 GAP inh: inactive; ARFGAP1 inh: inactive

How did OC(c1ccccc1)(c1ccccc1)C1CCN(CCCOc2ccccn2)CC1 do in these assays?
ASAP1 GAP inh: inactive; ARFGAP1 inh: inactive

Results for CCC(CC)C(=O)Nc1cc(OC)c(OC)cc1C(=O)O ?
ASAP1 GAP inh: inactive; ZTA DNA inh: inactive; EBNA-1 inh: inactive; ARFGAP1 inh: inactive

Results for CCOc1ccc(NC(=O)c2ccc(NC(=S)NC3CC3)cc2)cc1 ?
ASAP1 GAP inh: inactive; ZTA DNA inh: inactive; EBNA-1 inh: 38; ARFGAP1 inh: inactive; EBNA-1 confirm: 28; ZTA DNA inh trip: inactive

What do the screens show for `Cc1ccccc1OCc1nc(-c2ccc(NC(=O)c3ccco3)cc2)no1`?
ASAP1 GAP inh: inactive; ZTA DNA inh: inactive; EBNA-1 inh: inactive; ARFGAP1 inh: inactive

How did C=CCn1c(SCC(=O)NC(=O)NCc2ccco2)nc2sc(C)c(C)c2c1=O do in these assays?
ASAP1 GAP inh: inactive; ZTA DNA inh: inactive; EBNA-1 inh: 47; ARFGAP1 inh: inactive; EBNA-1 confirm: 32; ZTA DNA inh trip: inactive

How did COc1cccc(C=NNC(=O)c2ccncc2)c1O do in these assays?
ASAP1 GAP inh: inactive; ARFGAP1 inh: inactive

How did COc1cc(NC(=O)c2ccccc2)c(OC)cc1NC(=O)Cc1ccc(Br)cc1 do in these assays?
ASAP1 GAP inh: inactive; ZTA DNA inh: inactive; EBNA-1 inh: 35.6; ARFGAP1 inh: inactive; EBNA-1 confirm: 49.9; ZTA DNA inh trip: inactive

How did COc1ccccc1N1CCN(c2ccc([N+](=O)[O-])cc2Cl)CC1 do in these assays?
ASAP1 GAP inh: inactive; ZTA DNA inh: inactive; EBNA-1 inh: 38; ARFGAP1 inh: inactive; EBNA-1 confirm: inactive; ZTA DNA inh trip: inactive

Results for CCN(CC(=O)Nc1ccccc1OC)C(=O)c1cc(-c2ccccc2)nn1-c1ccccc1 ?
ASAP1 GAP inh: inactive; ZTA DNA inh: inactive; EBNA-1 inh: 45; ARFGAP1 inh: inactive; EBNA-1 confirm: inactive; ZTA DNA inh trip: inactive

Results for N#Cc1ccccc1OCC(=O)Nc1c(C(=O)C2CC2)oc2ccccc12 ?
ASAP1 GAP inh: inactive; ZTA DNA inh: inactive; EBNA-1 inh: 30.1; ARFGAP1 inh: inactive; EBNA-1 confirm: 91.7; ZTA DNA inh trip: inactive

What do the screens show for `COc1ccc(/C=C/C(=O)Nc2ccccc2C(F)(F)F)cc1`?
ASAP1 GAP inh: inactive; ZTA DNA inh: inactive; EBNA-1 inh: 32; ARFGAP1 inh: inactive; EBNA-1 confirm: inactive; ZTA DNA inh trip: inactive

Results for CC(C)C(=O)Nc1ccc(C(=O)NNC(=O)CCCOc2ccc(Cl)cc2Cl)cc1 ?
ASAP1 GAP inh: inactive; ZTA DNA inh: inactive; EBNA-1 inh: 35.9; ARFGAP1 inh: inactive; EBNA-1 confirm: inactive; ZTA DNA inh trip: inactive

Results for O=S1(=O)N[C@H](Cc2ccccc2)COc2cc(Br)ccc21 ?
ASAP1 GAP inh: inactive; ARFGAP1 inh: inactive

Results for CCOC(=O)c1oc2ccccc2c1NC(=O)c1ccc(S(=O)(=O)N(C)C)cc1 ?
ASAP1 GAP inh: inactive; ZTA DNA inh: inactive; EBNA-1 inh: 47; ARFGAP1 inh: inactive; EBNA-1 confirm: 52; ZTA DNA inh trip: inactive

What do the screens show for `COC(=O)[C@]12C[C@H](CC(=O)NCC3CCCCC3)C(=O)N(CCc3ccc(OC)c(OC)c3)C1=C[C@H](C(C)(C)C)O[C@@H]2C`?
ASAP1 GAP inh: inactive; ARFGAP1 inh: inactive

Results for CCn1c(CNC(=O)C23CC4CC(CC(C4)C2)C3)nnc1SCC(=O)Nc1nnc(C)s1 ?
ASAP1 GAP inh: inactive; ZTA DNA inh: inactive; EBNA-1 inh: 42; ARFGAP1 inh: inactive; EBNA-1 confirm: inactive; ZTA DNA inh trip: inactive

What do the screens show for `N#Cc1nc(-c2ccc(Cl)cc2)oc1NCc1cccc2c1OCO2`?
ASAP1 GAP inh: inactive; ZTA DNA inh: inactive; EBNA-1 inh: 27.8; ARFGAP1 inh: inactive; EBNA-1 confirm: 30.0; ZTA DNA inh trip: inactive

Results for O=C(Nc1ccc(-c2nc3ccccc3o2)cc1)c1ccc(N2C(=O)C3C4C=CC(C4)C3C2=O)cc1 (configuration not stated) ?
ASAP1 GAP inh: inactive; ZTA DNA inh: inactive; EBNA-1 inh: 103; ARFGAP1 inh: inactive; EBNA-1 confirm: 112; ZTA DNA inh trip: inactive

What do the screens show for `CCOc1ccc(NC(=O)c2ccc(C#CC(C)(C)O)cc2)cc1`?
ASAP1 GAP inh: inactive; ZTA DNA inh: inactive; EBNA-1 inh: 30; ARFGAP1 inh: inactive; EBNA-1 confirm: inactive; ZTA DNA inh trip: inactive

How did CSC1=Nc2ccccc2N=C(N2CCCC2)C1 do in these assays?
ASAP1 GAP inh: inactive; ARFGAP1 inh: inactive
